The subject of series [1] is NCI-H1975. In words: Antiproliferative activity against human NCI-H1975 cells after 72 hrs by MTT assay. As to conditions: NCI-H1975, 72 h. Type of series: functional, cell-based.
Series [2] deals with HepG2. In words: Antiproliferative activity against human HepG2 cells after 72 hrs by MTT assay. Type of series: functional, cell-based. As to conditions: HepG2, 72 h.
For series [3], the system named is HCT-116. Put plainly: Antiproliferative activity against human HCT116 cells after 72 hrs by MTT assay. Type of series: functional, cell-based. As to conditions: HCT-116, 72 h.
A short description of series [4]: Partition coefficient, log P of the compound. Type of series: physicochemical. As to conditions: octanol/water.
Series [5] can be described thus: Selectivity index, ratio of IC50 for HUVEC to IC50 for human K562 cells. Type of series: toxicity. To be noted: HUVEC versus K562 cells, read-out: Ratio IC50. The procedure, abridged:
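K562 tumor cells and HUVEC grown in RPMI-1640 with 10% FBS and penicillin-streptomycin at 37 °C under 5% CO2. Viability was read by MTT or MTS assay, with tumor cells exposed to compounds for 48 h. IC50 values came from the Logit method across 3 independent experiments. The index is HUVEC IC50 divided by K562 IC50.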

The test system of series [6] is A549. Put plainly: Antiproliferative activity against human A549 cells after 48 hrs by MTT assay. As to conditions: A549, 48 h. Type of series: functional, cell-based. The procedure, abridged: (§1)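 Cells from the Institute of Cell Biology, CAS (Shanghai), grown in RPMI-1640 with 10% FBS and 100 U/mL penicillin-streptomycin at 37 °C under 5% CO2. Cells were exposed to compounds for 48 h, and viability was read by MTT (or MTS). IC50, the concentration giving 50% inhibition, was calculated by the Logit method. Data are representative of 3 independent experiments.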

Series [7] deals with K562. In words: Antiproliferative activity against human K562 cells after 48 hrs by MTT assay. As to conditions: K562, 48 h. Type of series: functional, cell-based. The procedure, abridged: as §1
The test system of series [8] is HepG2. In words: Antiproliferative activity against human HepG2 cells after 48 hrs by MTT assay. Type of series: functional, cell-based. As to conditions: HepG2, 48 h. The procedure, abridged:
as §1

Series [9] has as its system HUVEC. In words: Antiproliferative activity against human HUVEC cells after 48 hrs by MTT assay. Type of series: cell-based. The procedure, abridged: as §1
Series [10] concerns K562. In words: Antiproliferative activity against human K562 cells by MTT assay. Type of series: functional, cell-based. The procedure, abridged:
as §1

Series [11] in a line: Antiproliferative activity against human SPCA1 cells by MTT assay. Type of series: functional, cell-based.
Series [12] deals with A549. In words: Antiproliferative activity against human A549 cells by MTT assay. Type of series: functional, cell-based. The procedure, abridged: as §1
Series [13] has as its system A2780. In words: Antiproliferative activity against human A2780 cells after 24 hrs by MTT assay. Type of series: functional, cell-based. To be noted: A2780, 24 h.
In series [14] the test system is K562. In words: Antiproliferative activity against human K562 cells after 24 hrs by MTT assay. Type of series: functional, cell-based. To be noted: K562, 24 h.
A short description of series [15]: Antiproliferative activity against human SPCA1 cells after 24 hrs by MTT assay. Type of series: functional, cell-based. As to conditions: SPCA1, 24 h.
For series [16], the system named is HepG2. Put plainly: Antiproliferative activity against human HepG2 cells after 24 hrs by MTT assay. Type of series: functional, cell-based. To be noted: HepG2, 24 h.
The test system of series [17] is A549. In words: Antiproliferative activity against human A549 cells after 24 hrs by MTT assay. Type of series: functional, cell-based. To be noted: A549, 24 h.
Series [18] is described as follows: Antiproliferative activity against […] cells after 24 hrs by MTT assay. Type of series: functional, cell-based. To be noted: LL/2, 24 h.
Series [19] deals with HeLa. In words: Antiproliferative activity against human HeLa cells. Type of series: functional, cell-based.
A short description of series [20]: Antiproliferative activity against mouse C26 cells. Type of series: functional, cell-based.

On to `C=CCc1ccc(O)c(-c2ccc(O)c(CC(O)COC)c2)c1` (configuration not stated), for which the IC50 in series [1], in series [2] and in series [3] was more than 40 µM in each case. The lipophilicity (logP) in series [4] worked out at 3.7.

For the molecule `O=Cc1ccc(O)c(-c2ccc(O)c(CC3CO3)c2)c1` (configuration not stated), the IC50 in series [1], in series [2] and in [3] was more than 40 µM each time. Besides, the logP in [4] was 3.16.

Turning to `C=CCc1cc2c(c(-c3cc(CC=C)c4c(c3)NC(=O)CO4)c1)OCC(=O)N2`, the selectivity ratio in series [5] is 11.6. The half-maximal inhibitory concentration (IC50) in [6] came to 37 µM; in [7], 7.08 µM; in series [8], 27.4 µM; in series [9] it was 82.1 µM. Further, in series [4], the logP was found to be 3.29.

Take `C=CCc1ccc(O)c(-c2ccc(O)c(/C=C\C)c2)c1`: the concentration for half-maximal inhibition (IC50) in series [1] was 39.8 µM; in [2] it was 31.6 µM; in [3], 19.9 µM. Besides, in [4], the log partition coefficient (logP) came to 5.1.

For the molecule `C=CCc1cc(NC(=O)C=C)c(O)c(-c2cc(CC=C)c(O)c(NC(=O)C=C)c2)c1`, the selectivity ratio in series [5] is 11.5. Moreover, the 50% inhibitory concentration (IC50) is 16.6 µM in series [6], 5.04 µM in series [7], 19.1 µM in series [8] and 57.8 µM in series [9]. In series [4], this molecule came in with a logP of 4.3.

For the molecule `C=CCc1cc(C=O)c(O)c(-c2cc(C=O)c(O)c(CC=C)c2)c1`, the IC50 was 32.6 µM in series [10], 31.4 µM in [11] and more than 77.6 µM in series [12]. Also, the logP in series [4] came to 4.23.

For the molecule `C=CCc1cc(C=O)c(O)c(-c2ccc(O)c(CC=C)c2)c1`, the half-inhibitory concentration (IC50) in series [10] was 54.6 µM; in series [12], more than 85 µM. Also, in series [4], the logP was 4.72.

Consider `C=CCc1ccc(O)c(-c2cc(C=O)c(O)c(CC=C)c2)c1`, for which the IC50 in series [13] turned out to be 17.8 µM; in [14], 11.6 µM; in series [10], 19.7 µM; in series [11], 22.8 µM; in series [15] it was 37.3 µM; in series [16], 20.2 µM. Further, the half-maximal inhibitory concentration (IC50) in series [17] came out at 34.1 µM; in [12], 49 µM; in series [18], 31.3 µM. Besides, in series [4], the lipophilicity (logP) amounted to 4.51.

Take `C=CCc1ccc(O)c(-c2ccc(O)c(CC=C)c2)c1` [HONOKIOL]: the selectivity ratio in series [5] is 2.2. Further, the 50% inhibitory concentration (IC50) amounted to 22.1 µM in series [14]; 28.4 µM in series [10]; 62 µM in series [19]; 23.9 µM in [7]; 33.9 µM in [2]; 41.3 µM in [11]. Further, the half-maximal inhibitory concentration (IC50) in [15] was determined as 37.3 µM; in series [20], 65.1 µM; in series [3], 19.1 µM; in [8], 34.3 µM; in series [16], 32.9 µM; in series [17], 34.1 µM. In addition, the IC50 in series [12] worked out at 29.7 µM; in [18] it was 65.3 µM. In series [4], this molecule displayed a log partition coefficient (logP) of 5.

The values above are taken from ChEMBL document CHEMBL4346736, “Anti-proliferative activity and structure-activity relationship of honokiol derivatives” (Bioorg Med Chem, 2019).
